Measurements taken from ChEMBL document CHEMBL1147795, “cis-2,5-dicyanopyrrolidine inhibitors of dipeptidyl peptidase IV: synthesis and in vitro, in vivo, and X-ray crystallographic characterization” (J Med Chem, 2006).
pIC50: −log10 of the molar value. Calls of active or inactive are those of the source. The calls are words filed in the database; no cut-off is given here.

How the values were obtained:
[1] = target: Dipeptidyl peptidase 4 (Homo sapiens, UniProt P27487); assay: Inhibition of human recombinant DPP4
Dipeptidyl peptidase 4, sequence (P27487 whole entry): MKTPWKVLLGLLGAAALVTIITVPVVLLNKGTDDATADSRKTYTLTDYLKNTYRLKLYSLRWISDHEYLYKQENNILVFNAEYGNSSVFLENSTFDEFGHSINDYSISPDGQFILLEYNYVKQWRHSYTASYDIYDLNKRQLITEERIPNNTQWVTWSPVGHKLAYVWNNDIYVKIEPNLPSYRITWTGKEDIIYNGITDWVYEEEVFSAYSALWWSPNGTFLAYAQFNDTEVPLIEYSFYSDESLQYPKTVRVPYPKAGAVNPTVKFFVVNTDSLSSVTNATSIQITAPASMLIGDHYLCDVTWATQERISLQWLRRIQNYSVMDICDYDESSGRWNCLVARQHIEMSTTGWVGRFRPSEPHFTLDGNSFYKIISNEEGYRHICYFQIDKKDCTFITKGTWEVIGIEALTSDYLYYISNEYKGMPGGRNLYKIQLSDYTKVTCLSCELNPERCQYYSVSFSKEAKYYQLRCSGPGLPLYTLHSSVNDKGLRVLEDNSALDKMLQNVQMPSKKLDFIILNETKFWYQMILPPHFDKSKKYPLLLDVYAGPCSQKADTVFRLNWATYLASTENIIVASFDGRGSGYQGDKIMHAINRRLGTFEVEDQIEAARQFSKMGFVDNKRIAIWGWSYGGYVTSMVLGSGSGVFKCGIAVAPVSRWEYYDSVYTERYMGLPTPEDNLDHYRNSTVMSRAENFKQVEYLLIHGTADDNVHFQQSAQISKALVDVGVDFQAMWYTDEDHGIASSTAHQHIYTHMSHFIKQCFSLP

[2] = target: Dipeptidyl peptidase 4 (Mus musculus) (UniProt P28843); assay: Lowering of glucose level in diabetic KK/H1J mouse at 10 mg/kg, po; type: functional, organism-based; design: dose 10 mg/kg
Dipeptidyl peptidase 4 (Mus musculus), sequence (P28843 whole entry, looked up): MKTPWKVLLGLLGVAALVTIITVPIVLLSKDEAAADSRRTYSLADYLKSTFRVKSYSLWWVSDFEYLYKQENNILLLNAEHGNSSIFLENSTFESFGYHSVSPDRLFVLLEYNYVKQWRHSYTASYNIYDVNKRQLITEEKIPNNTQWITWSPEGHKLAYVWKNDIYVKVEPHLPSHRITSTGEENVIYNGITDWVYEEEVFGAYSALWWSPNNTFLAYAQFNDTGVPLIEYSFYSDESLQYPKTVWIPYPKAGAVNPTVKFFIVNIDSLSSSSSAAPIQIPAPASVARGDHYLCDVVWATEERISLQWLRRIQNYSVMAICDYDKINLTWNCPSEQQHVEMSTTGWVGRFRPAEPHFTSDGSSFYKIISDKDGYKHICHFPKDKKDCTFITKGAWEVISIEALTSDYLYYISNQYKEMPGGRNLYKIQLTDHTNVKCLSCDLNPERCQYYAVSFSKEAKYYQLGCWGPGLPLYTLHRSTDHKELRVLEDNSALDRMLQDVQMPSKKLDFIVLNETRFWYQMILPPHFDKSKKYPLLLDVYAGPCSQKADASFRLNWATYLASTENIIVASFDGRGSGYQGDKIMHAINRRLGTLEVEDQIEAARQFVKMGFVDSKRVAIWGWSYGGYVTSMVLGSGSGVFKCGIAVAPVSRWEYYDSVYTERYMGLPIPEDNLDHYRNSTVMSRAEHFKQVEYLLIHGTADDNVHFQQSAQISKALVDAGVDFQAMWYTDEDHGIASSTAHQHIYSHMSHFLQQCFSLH
Outline: (§1)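 Diabetic KK/H1J mice fasted overnight, 10 per group, dosed orally in 0.5% methylcellulose. Glucose given orally at t = 15 min; plasma glucose at t = 45 min.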

[3] = Volume of distribution in Beagle dog; type: ADME, organism-based, Canis lupus familiaris; conditions: in vivo, read-out: Vdss
Outline: (§2)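 Dog and monkey PK: oral dosing at 1 mg kg^-1 in sterile water, intravenous at 1 mg kg^-1 in sterile saline.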

[4] = Bioavailability in cynomolgus monkey; type: ADME, organism-based, Macaca fascicularis; conditions: in vivo; outline: as §2
[5] = Tmax in cynomolgus monkey; type: ADME, organism-based, Macaca fascicularis; conditions: in vivo; outline: as §2
[6] = Half life in Beagle dog at 1 mg/kg, iv; type: ADME, organism-based, Canis lupus familiaris; design: dose 1 mg/kg, route intravenous; conditions: in vivo; outline: as §2
[7] = tested on: Cynomolgus monkey; assay: Hepatic clearance in cynomolgus monkey; type: ADME, organism-based, Macaca fascicularis, Liver; conditions: in vivo; outline: as §2
[8] = Tmax in Sprague-Dawley rat; type: ADME, organism-based; conditions: in vivo
Outline: (§3)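 Male Sprague-Dawley rats (200-250 g), jugular vein cannulated. IV bolus 1.0 mg/kg in sterile saline; oral gavage 5.0 mg/kg in 0.5% methylcellulose. Blood sampled 0 to 24 h into lithium heparin, plasma frozen at -70 °C, compound quantified by LC/MS/MS after acetonitrile protein precipitation (standard curve 1.0-2000 ng/mL).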

[9] = Half life in Sprague-Dawley rat at 5 mg/kg, po; type: ADME, organism-based; design: dose 5 mg/kg, route oral; conditions: in vivo; outline: as §3
[10] = organism: Rattus norvegicus; assay: AUC (0-infinity) in Sprague-Dawley rat; type: ADME, organism-based, Plasma; design: time infinity; conditions: in vivo; outline: as §3
[11] = Bioavailability in Sprague-Dawley rat; type: ADME, organism-based; conditions: in vivo; outline: as §3
[12] = Tmax in Beagle dog; type: ADME, organism-based, Canis lupus familiaris; conditions: in vivo; outline: as §2
[13] = Half life in cynomolgus monkey at 1 mg/kg, iv; type: ADME, organism-based, Macaca fascicularis; design: dose 1 mg/kg, route intravenous; conditions: in vivo; outline: as §2
[14] = organism: Rattus norvegicus; assay: Cmax in Sprague-Dawley rat; type: ADME, organism-based; conditions: in vivo; outline: as §3
[15] = tested on: Canis familiaris; assay: Increase in thiocyanate ion in dog plasma at 3 mg/kg, po after 24 hrs; type: ADME, organism-based, Canis lupus familiaris; design: dose 3 mg/kg, route oral; conditions: in vivo
Outline: (§4)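 Stored plasma from earlier oral dosing (rat 15 mg kg^-1, dog and monkey 3 mg kg^-1) analysed for thiocyanate through 24 h, compared with the t = 0 sample.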

[16] = Half life in Sprague-Dawley rat at 1 mg/kg, iv; type: ADME, organism-based; design: dose 1 mg/kg, route intravenous; conditions: in vivo; outline: as §3
[17] = Half life in Beagle dog at 1 mg/kg, po; type: ADME, organism-based, Canis lupus familiaris; design: dose 1 mg/kg, route oral; conditions: in vivo; outline: as §2
[18] = Percent of unbound ligand in human plasma; type: ADME
[19] = organism: Rattus norvegicus; assay: Hepatic clearance in Sprague-Dawley rat; type: ADME, organism-based, Liver; conditions: in vivo; outline: as §3
[20] = Volume of distribution in Sprague-Dawley rat; type: ADME, organism-based; conditions: in vivo, read-out: Vdss; outline: as §3
[21] = Volume of distribution in cynomolgus monkey; type: ADME, organism-based, Macaca fascicularis; conditions: in vivo, read-out: Vdss; outline: as §2
[22] = Percent of unbound ligand in Sprague-Dawley rat plasma; type: ADME, cell-free
[23] = Bioavailability in Beagle dog; type: ADME, organism-based, Canis lupus familiaris; conditions: in vivo; outline: as §2
[24] = Percent of unbound ligand in cynomolgus monkey plasma; type: ADME, cell-free, Macaca fascicularis
[25] = Half life in cynomolgus monkey at 1 mg/kg, po; type: ADME, organism-based, Macaca fascicularis; design: dose 1 mg/kg, route oral; conditions: in vivo; outline: as §2
[26] = organism: Canis familiaris; assay: Hepatic clearance in Beagle dog; type: ADME, organism-based, Canis lupus familiaris, Liver; conditions: in vivo; outline: as §2
[27] = Percent of unbound ligand in Beagle dog plasma; type: ADME, cell-free, Canis lupus familiaris
[28] = tested on: Rattus norvegicus; assay: Increase in thiocyanate ion in rat plasma at 15 mg/kg, po after 24 hrs; type: ADME, organism-based; design: dose 15 mg/kg, route oral; conditions: in vivo; outline: as §4
[29] = tested on: Rhesus monkey; assay: Increase in thiocyanate ion in monkey plasma at 3 mg/kg, po after 24 hrs; type: ADME, organism-based; design: dose 3 mg/kg, route oral; conditions: in vivo; outline: as §4
[30] = target: Dipeptidyl peptidase 4 (Mus musculus) (UniProt P28843); assay: Lowering of glucose level in diabetic KK/H1J mouse at 3 mg/kg, po; type: functional, organism-based; design: dose 3 mg/kg; outline: as §1
[31] = Solubility in unbuffered water; type: physicochemical
Outline: (§5)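 Solubility of the mono-hydrochloride salt measured in PBS pH 6.5 and in unbuffered water; final pH of the water solution 2.0.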

[32] = Solubility in phosphate buffered saline at pH 6.5; type: physicochemical; outline: as §5
[33] = target: Dipeptidyl peptidase 4 (Mus musculus) (UniProt P28843); assay: Lowering of glucose level in diabetic KK/H1J mouse at 0.3 mg/kg, po; type: functional, organism-based; design: dose 0.3 mg/kg
Outline: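 Overnight-fasted diabetic KK/H1J mice, 10 per group, given compound orally in 0.5% methylcellulose (0.2 mL per mouse), then an oral glucose challenge at t = 15 min. Retro-orbital bleeds were taken at 0, 15 and 45 min for plasma glucose. […] Scored significant or nonsignificant.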

[34] = target: Dipeptidyl peptidase 4 (Mus musculus) (UniProt P28843); assay: Lowering of glucose level in diabetic KK/H1J mouse at 2.5 mg/kg, po; type: functional, organism-based; design: dose 2.5 mg/kg; outline: as §1
[35] = target: Dipeptidyl peptidase 4 (Mus musculus) (UniProt P28843); assay: Increase in plasma GLP1 level in KK mouse at 5 mg/kg, po after 2 hrs; type: functional, organism-based; design: dose 5 mg/kg
Outline: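 Fed KK mice dosed 5 mg kg^-1 orally at t = 0. Blood sampled at intervals over 2 h for plasma GLP-1 and DPP-IV activity.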

[36] = target: Dipeptidyl peptidase 4 (Mus musculus) (UniProt P28843); assay: Lowering of glucose level in diabetic KK/H1J mouse at 5 mg/kg, po; type: functional, organism-based; design: dose 5 mg/kg; outline: as §1

CC(C)(C)C(C)(C)NCC(=O)N1[C@H](C#N)CC[C@@H]1C#N
pIC50 [1]: < 5.52

CNC(=O)C1(NCC(=O)N2[C@H](C#N)CC[C@@H]2C#N)CCCC1
pIC50 [1]: < 5.52

N[C@H](C(=O)N1CC(F)(F)C(F)(F)C1)C1CCCCC1
Activity [2]: 57%

C[C@@H]1CC(C)(NCC(=O)N2[C@H](C#N)CC[C@@H]2C#N)C[C@@H]1C (stereo partly drawn)
pIC50 [1]: < 5.52

CCCCOCC1(NCC(=O)N2[C@H](C#N)CC[C@@H]2C#N)CCCC1
pIC50 [1]: 7.04 | Activity [2]: 16%

N#C[C@@H]1CC[C@H](C#N)N1C(=O)CNC12CC3(F)CC(F)(CC(F)(C3)C1)C2
pIC50 [1]: < 5.52

C#CC1(NCC(=O)N2[C@H](C#N)CC[C@@H]2C#N)CCCCC1
pIC50 [1]: < 5.52

N#C[C@@H]1CC[C@H](C#N)N1C(=O)CNC1(CO)CCCC1 [listing 1 of 2 here]
Vd [3]: 1.3 L/kg | bioavailability [4]: 42% | Tmax [5]: ≤ 60 min | half-life [6]: 48 min | CL [7]: 42 mL/min/kg | Tmax [8]: ≤ 60 min | half-life [9]: 162 min | AUC [10]: Dose-dependent effect | bioavailability [11]: 77% | Tmax [12]: ≤ 60 min | half-life [13]: 36 min | Cmax [14]: Dose-dependent effect | Activity [15]: Not Active | half-life [16]: 18 min | half-life [17]: 318 min | fraction unbound [18]: 0.77 | CL [19]: 70 mL/min/kg | Vd [20]: 1.4 L/kg | Vd [21]: 1.7 L/kg | fraction unbound [22]: 1 | bioavailability [23]: 93% | fraction unbound [24]: 0.84 | half-life [25]: 144 min | CL [26]: 22 mL/min/kg | fraction unbound [27]: 1 | Activity [28]: Not Active | Activity [29]: Not Active

CCC(C)(C)NCC(=O)N1[C@H](C#N)CC[C@@H]1C#N
pIC50 [1]: < 5.52

C[C@H]1CC[C@@H](C#N)N1C(=O)CNC12CC3CC(CC(C3)C1)C2
pIC50 [1]: < 4.52

CCC(C)(C)C1CCC(C)(NCC(=O)N2[C@H](C#N)CC[C@@H]2C#N)C1 (stereo partly drawn)
pIC50 [1]: < 5.52

CC(C)C(C)(C)NCC(=O)N1[C@H](C#N)CC[C@@H]1C#N
pIC50 [1]: < 5.52

N#C[C@@H]1CC[C@H](C#N)N1C(=O)CNC12CC3CC(CC(O)(C3)C1)C2
pIC50 [1]: 7.13 | Activity [30]: 45% | half-life [9]: 84 min | bioavailability [11]: 42% | half-life [16]: 24 min | CL [19]: 130 mL/min/kg | Vd [20]: 2.7 L/kg

CC1(NCC(=O)N2[C@H](C#N)CC[C@@H]2C#N)CCSC1 (stereo partly drawn)
pIC50 [1]: < 5.52

N#C[C@@H]1CC[C@H](C#N)N1C(=O)CNC1(CCO)CCCC1
pIC50 [1]: < 5.52

N#C[C@@H]1CC[C@H](c2ccccc2)N1C(=O)CNC1(CO)CCCC1
pIC50 [1]: < 4.52

N#C[C@@H]1CC[C@H](C#N)N1C(=O)CNC12CC3CC(CC(C3)C1)C2
Activity [30]: 55% | half-life [16]: 36 min | CL [19]: 80 mL/min/kg | Vd [20]: 3.1 L/kg

Cl.N#C[C@@H]1CC[C@H](C#N)N1C(=O)CNC1(CO)CCCC1
solubility [31]: 200 mg/mL | solubility [32]: > 76 mg/mL

CCC1(NCC(=O)N2[C@H](C#N)CC[C@@H]2C#N)CCCCC1
pIC50 [1]: < 5.52

CCOCC1(NCC(=O)N2[C@H](C#N)CC[C@@H]2C#N)CCCC1
pIC50 [1]: 7.19 | Activity [2]: 79%

COCC1(NCC(=O)N2[C@H](C#N)CC[C@@H]2C#N)CCCC1
pIC50 [1]: 7.08 | half-life [9]: 38.4 min | bioavailability [11]: 48% | Activity [2]: 74% | half-life [16]: 12 min | CL [19]: 98 mL/min/kg | Vd [20]: 1.6 L/kg

CC1(C)CCCC1(C)NCC(=O)N1[C@H](C#N)CC[C@@H]1C#N (stereo partly drawn)
pIC50 [1]: < 5.52

N#C[C@@H]1CC[C@H](C#N)N1C(=O)CNC1(CCCO)CCCCC1
pIC50 [1]: < 5.52

CC1(NCC(=O)N2[C@H](C#N)CC[C@@H]2C#N)COC(C)(C)OC1
pIC50 [1]: < 5.52

N#C[C@@H]1CC[C@H](C#N)N1C(=O)CNC1(Cc2ccccc2)CCCCC1
pIC50 [1]: < 5.52

N#C[C@@H]1C[C@H](O)CN1C(=O)CNC12CC3CC(CC(C3)C1)C2
pIC50 [1]: < 4.52

CCC(C)(CC)NCC(=O)N1[C@H](C#N)CC[C@@H]1C#N
pIC50 [1]: < 5.52

COC(=O)C1(NCC(=O)N2[C@H](C#N)CC[C@@H]2C#N)CCCC1
pIC50 [1]: < 5.52

N#C[C@@H]1CC[C@H](C#N)N1C(=O)CNC1(CO)CCCC1 [listing 2 of 2 here]
Activity [33]: 46% | Activity [34]: 59% | Activity [2]: 67% | Activity [35]: Active

N#C[C@@H]1CC[C@H](C#N)N1C(=O)CNC12CC3CC(CC1C3)C2
pIC50 [1]: 7.14 | Activity [36]: 62%
